Assay results: ChEMBL document CHEMBL4342497, “Design, Synthesis, and Conformation-Activity Study of Unnatural Bridged Bicyclic Depsipeptides as Highly Potent Hypoxia Inducible Factor-1 Inhibitors and Antitumor Agents” (J Med Chem, 2020)
Calls of active or inactive are those of the source. The rule behind the calls is not given here.

Assays:
[1] = Inhibition of HIF1 (unknown origin) expressed in HEK293 cells assessed as reduction in hypoxia-induced HIF1 activation pre-incubated for 1 hrs before hypoxia exposure for 24 hrs by luciferase reporter gene assay; format: cell-based; settings: Homo sapiens
Summary of the method: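 HEK293 cells stably carrying HRE reporter plasmid p2.1, seeded at 8.0×10^4 per well and grown 24 h in normoxia. Medium changed to fresh medium with 0.25% DMSO and a range of compound concentrations for 1 h, then 24 h at 1% O2 or normoxia. Luciferase activity normalised to protein content. IC50 as mean ± SD, n = 3.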

MCF7 [2] = assay: Cytotoxicity against human MCF7 cells assessed as reduction in cell viability incubated for 24 hrs by MTT assay; format: functional, cell-based; settings: MCF7, 24 h
Summary of the method: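 MCF-7 cells seeded at 8.0×10^3 per well and treated with compound for 24 h. MTT 0.5 mg/mL added for 4 h at 37 °C after medium exchange, then DMSO lysis and absorbance at 570 nm. IC50 as mean ± SD, n = 3.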

[3] = Retardation factor of the compound
MCF7 [4] = assay: Inhibition of hypoxia-induced HIF1 protein expression in human MCF7 cells incubated for 16 hrs by Western blot analysis; format: functional, cell-based
Summary of the method: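 MCF-7 cells (2.5×10^6 per 100 mm dish) exposed to several compound concentrations for 16 h under 20% or 1% O2. Lysates run on 8% SDS-PAGE and blotted to nitrocellulose. Blocked in 5% milk, probed with anti-HIF-1α (1:1000) and β-actin (1:3000), then HRP secondary. Detected by chemiluminescence.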

MCF7 [5] = assay: Inhibition of hypoxia-induced HIF1 mRNA expression in human MCF7 cells incubated for 16 hrs by RT-PCR analysis; format: functional, cell-based
MCF7 [6] = assay: Cytotoxicity against human MCF7 cells assessed as reduction in cell viability incubated for 72 hrs by MTT assay; format: functional, cell-based; settings: MCF7, 72 h
Summary of the method: (§1)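 Cells seeded overnight at 3.0×10^3 (A549), 5.0×10^3 (HT29) or 4.0×10^3 (MCF-7, MDA-MB-231) per well, then exposed to compound for 72 h. Medium replaced, MTT 0.5 mg/mL added for 4 h at 37 °C, cells lysed in DMSO, absorbance read at 570 nm. IC50 as mean ± SD, n = 3. Final DMSO below 1.0%.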

MDA-MB-231 = assay: Cytotoxicity against human MDA-MB-231 cells assessed as reduction in cell viability incubated for 72 hrs by MTT assay; format: functional, cell-based; settings: MDA-MB-231, 72 h; summary of the method: as §1
A549 = assay: Cytotoxicity against human A549 cells assessed as reduction in cell viability incubated for 72 hrs by MTT assay; format: functional, cell-based; settings: A549, 72 h; summary of the method: as §1
HT-29 = assay: Cytotoxicity against human HT-29 cells assessed as reduction in cell viability incubated for 72 hrs by MTT assay; format: functional, cell-based; settings: HT-29, 72 h; summary of the method: as §1
[7] = Binding affinity to synthetic d(ACGTAGAACGT) dsDNA assessed as melting temperature at 2.5 uM by SYBR green I dye dependent differential scanning fluorimetry based thermal denaturation method (reference value: 44.2 +/- 1.0 degC)
[8] = Binding affinity to synthetic 5'-FAM-CCCTACGTATATGAAAATATACGTAGGG-BHQ1-3' dsDNA assessed as melting temperature at 2.5 uM by SYBR green I dye dependent differential scanning fluorimetry based thermal denaturation method (reference value: 70.7 +/- 0.0 degC)
MCF7 [9] = assay: Cytotoxicity against human MCF7 cells assessed as reduction in cell viability; format: functional, cell-based
Summary of the method: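 MTT viability assay. For the 72 h format, cells were plated overnight at 4.0×10^3 cells/well and then exposed to compounds for 72 h. For the 24 h screening format, cells were plated at 8.0×10^3 cells/well and exposed for 24 h. Medium was then refreshed, MTT was added at 0.5 mg/mL for 4 h at 37 °C, and cells were lysed in DMSO. Absorbance was read at 570 nm. IC50 reported as mean ± SD, n = 3.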

[10] = Inhibition of HIF1 (unknown origin) expressed in HEK293 cells assessed as reduction in hypoxia-induced HIF1 activation by luciferase reporter gene assay; format: cell-based; settings: Homo sapiens
Summary of the method: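 HEK293 clone stably carrying the p2.1 HRE-luciferase reporter, seeded at 8.0×10^4 cells/well and grown 24 h under normoxia. Cells were given fresh medium containing 0.25% DMSO and a range of compound concentrations for 1 h, then held under hypoxia (1% O2) or normoxia for 24 h. Luciferase activity was measured with a kit and normalised to protein content. IC50 reported as mean ± SD, n = 3.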

| Compound | IC50 [1] [nM] | IC50 (MCF7 [2]) [nM] | Rm [3] | inhibition (MCF7 [4]) | inhibition (MCF7 [5]) | IC50 (MCF7 [6]) [nM] | IC50 (MDA-MB-231) [nM] | IC50 (A549) [nM] | IC50 (HT-29) [nM] | Tm [7] [°C] | Tm [8] [°C] | IC50 (MCF7 [9]) [nM] | IC50 [10] [nM] |
| --- | --- | --- | --- | --- | --- | --- | --- | --- | --- | --- | --- | --- | --- |
| CC[C@H](C)[C@H]1C(=O)OC[C@@H](NC(=O)c2cnc3ccccc3n2)C(=O)N[C@@H](C)C(=O)N(C)[C@H]2CSSC[C@@H](C(=O)N1C)N(C)C(=O)[C@H](C)NC(=O)[C@H](NC(=O)c1cnc3ccccc3n1)COC(=O)[C@H]([C@@H](C)CC)N(C)C2=O | 60 | 4000 | 0.45 |  |  |  |  |  |  |  |  |  |  |
| CC(C)[C@H]1C(=O)OC[C@@H](NC(=O)c2cnc3ccccc3n2)C(=O)N[C@@H](C)C(=O)N(C)[C@H]2CSC(C)(C)SC[C@@H](C(=O)N1C)N(C)C(=O)[C@H](C)NC(=O)[C@H](NC(=O)c1cnc3ccccc3n1)COC(=O)[C@H](C(C)C)N(C)C2=O | 25.2 | 5900 | 0.31 |  |  |  |  |  |  |  |  |  |  |
| CC(C)[C@@H]1C(=O)OC[C@H](NC(=O)c2cnc3ccccc3n2)C(=O)N[C@H](C)C(=O)N(C)[C@@H]2CSSC[C@H](C(=O)N1C)N(C)C(=O)[C@@H](C)NC(=O)[C@@H](NC(=O)c1cnc3ccccc3n1)COC(=O)[C@@H](C(C)C)N(C)C2=O | > 100000 | > 100000 | 0.15 | inactive | inactive |  |  |  |  |  |  |  |  |
| CC[C@H](C)[C@H]1C(=O)OC[C@@H](NC(=O)c2cnc3ccccc3n2)C(=O)N[C@@H](C)C(=O)N(C)[C@H]2CSSC[C@@H](C(=O)N1C)N(C)C(=O)[C@H](C)NC(=O)[C@H](NC(=O)c1cnc3ccccc3n1)COC(=O)[C@H](C(C)C)N(C)C2=O | 55.5 | 4100 | 0.39 |  |  |  |  |  |  |  |  |  |  |
| CC(C)[C@H]1C(=O)OC[C@@H](NC(=O)c2cnc3ccccc3n2)C(=O)N[C@@H](C)C(=O)N(C)[C@@H](CS)C(=O)N(C)[C@@H](C(C)C)C(=O)OC[C@@H](NC(=O)c2cnc3ccccc3n2)C(=O)N[C@@H](C)C(=O)N(C)[C@@H](CS)C(=O)N1C | 32.3 | 2700 | 0.28 |  |  |  |  |  |  |  |  |  |  |
| CC(C)[C@@H]1C(=O)OC[C@@H](NC(=O)c2cnc3ccccc3n2)C(=O)N[C@@H](C)C(=O)N(C)[C@H]2CSSC[C@@H](C(=O)N1C)N(C)C(=O)[C@H](C)NC(=O)[C@H](NC(=O)c1cnc3ccccc3n1)COC(=O)[C@@H](C(C)C)N(C)C2=O | 590 | 6100 | 0.25 |  |  |  |  |  |  |  |  |  |  |
| CC(C)[C@H]1C(=O)OC[C@@H](NC(=O)CNC(=O)c2cnc3ccccc3n2)C(=O)N[C@@H](C)C(=O)N(C)[C@H]2CSSC[C@@H](C(=O)N1C)N(C)C(=O)[C@H](C)NC(=O)[C@H](NC(=O)CNC(=O)c1cnc3ccccc3n1)COC(=O)[C@H](C(C)C)N(C)C2=O | > 100000 | 13600 | -0.05 |  |  |  |  |  |  |  |  |  |  |
| CC(C)[C@H]1C(=O)OC[C@@H](NC(=O)c2cnc3ccccc3n2)C(=O)N[C@@H](C)C(=O)N(C)[C@H]2CSC[C@@H](C(=O)N1C)N(C)C(=O)[C@H](C)NC(=O)[C@H](NC(=O)c1cnc3ccccc3n1)COC(=O)[C@H](C(C)C)N(C)C2=O | 2.4 |  | 0.2 | Dose-dependent effect |  | 9.7 | 8 | 16.2 | 16.2 |  |  |  |  |
| CC(C)[C@H]1C(=O)OC[C@@H](NC(=O)c2cnc3ccccc3n2)C(=O)N[C@@H](C)C(=O)N(C)[C@H]2C/C=C\C[C@@H](C(=O)N1C)N(C)C(=O)[C@H](C)NC(=O)[C@H](NC(=O)c1cnc3ccccc3n1)COC(=O)[C@H](C(C)C)N(C)C2=O | 1 | 13.4 | 0.25 | Dose-dependent effect |  | 2.9 | 3.2 | 5.3 | 6.2 | 52.5 | 81.3 |  |  |
| CC(C)[C@H]1C(=O)OC[C@@H](NC(=O)c2cnc3ccccc3n2)C(=O)N[C@@H](C)C(=O)N(C)[C@H]2CSSC[C@@H](C(=O)N1C)N(C)C(=O)[C@H](C)NC(=O)[C@H](NC(=O)c1cnc3ccccc3n1)COC(=O)[C@@H](C(C)C)N(C)C2=O | 2000 | 24300 | 0.24 |  |  |  |  |  |  |  |  |  |  |
| CC(C)[C@H]1C(=O)OC[C@@H](NC(=O)c2cnc3ccccc3n2)C(=O)N[C@@H](C)C(=O)N(C)[C@H]2C[Se]C[C@@H](C(=O)N1C)N(C)C(=O)[C@H](C)NC(=O)[C@H](NC(=O)c1cnc3ccccc3n1)COC(=O)[C@H](C(C)C)N(C)C2=O | 2 |  | 0.2 | Dose-dependent effect |  | 7.1 | 6.8 | 14.5 | 11.7 |  |  |  |  |
| CSC1SC[C@H]2C(=O)N(C)[C@@H](C(C)C)C(=O)OC[C@@H](NC(=O)c3cnc4ccccc4n3)C(=O)N[C@@H](C)C(=O)N(C)[C@@H]1C(=O)N(C)[C@@H](C(C)C)C(=O)OC[C@@H](NC(=O)c1cnc3ccccc3n1)C(=O)N[C@@H](C)C(=O)N2C (some centres undefined) | 0.35 | 5.5 | 0.28 |  | inactive | 2 | 2.3 | 4.7 | 3.5 | 55.8 | 81.6 | 5.5 | 0.35 |
| CC(C)[C@H]1C(=O)OC[C@@H](NC(=O)c2cnc3ccccc3n2)C(=O)N[C@@H](C)C(=O)N(C)[C@H]2CCCC[C@@H](C(=O)N1C)N(C)C(=O)[C@H](C)NC(=O)[C@H](NC(=O)c1cnc3ccccc3n1)COC(=O)[C@H](C(C)C)N(C)C2=O | 6.3 | 123 | 0.32 |  |  | 23.5 | 25.3 | 71.9 | 57.4 |  |  |  |  |
| CC(C)[C@H]1C(=O)OC[C@@H](NC(=O)c2nc3ccccc3cc2O)C(=O)N[C@@H](C)C(=O)N(C)[C@H]2C/C=C\C[C@@H](C(=O)N1C)N(C)C(=O)[C@H](C)NC(=O)[C@H](NC(=O)c1nc3ccccc3cc1O)COC(=O)[C@H](C(C)C)N(C)C2=O | 0.09 |  | 0.52 | Dose-dependent effect |  | 0.22 |  |  |  | 54.3 |  |  |  |
| CC(=O)SC[C@H]1C(=O)N(C)[C@@H](C(C)C)C(=O)OC[C@@H](NC(=O)c2cnc3ccccc3n2)C(=O)N[C@@H](C)C(=O)N(C)[C@@H](CSC(C)=O)C(=O)N(C)[C@@H](C(C)C)C(=O)OC[C@@H](NC(=O)c2cnc3ccccc3n2)C(=O)N[C@@H](C)C(=O)N1C | 235 | 8700 | 0.23 |  |  |  |  |  |  |  |  |  |  |
| CSC[C@H]1C(=O)N(C)[C@@H](C(C)C)C(=O)OC[C@@H](NC(=O)c2cnc3ccccc3n2)C(=O)N[C@@H](C)C(=O)N(C)[C@@H](CSC)C(=O)N(C)[C@@H](C(C)C)C(=O)OC[C@@H](NC(=O)c2cnc3ccccc3n2)C(=O)N[C@@H](C)C(=O)N1C | 222 | 4300 | 0.34 |  |  |  |  |  |  |  |  |  |  |
| CC(C)[C@H]1C(=O)OC[C@@H](NC(=O)c2cnc3ccccc3n2)C(=O)N[C@@H](C)C(=O)N(C)[C@H]2CSSC[C@@H](C(=O)N1C)N(C)C(=O)[C@H](C)NC(=O)[C@H](NC(=O)c1cnc3ccccc3n1)COC(=O)[C@H](C(C)C)N(C)C2=O [TRIOSTIN] | 26.9 | 2000 | 0.15 |  |  | 212 | 178 | 322 | 340 | 47.2 | 78 | 4100 | 26.9 |
| CC(=O)N[C@@H]1COC(=O)[C@H](C(C)C)N(C)C(=O)[C@@H]2CSSC[C@@H](C(=O)N(C)[C@@H](C(C)C)C(=O)OC[C@@H](NC(C)=O)C(=O)N[C@@H](C)C(=O)N2C)N(C)C(=O)[C@H](C)NC1=O | > 100000 | 15500 | -0.3 |  |  |  |  |  |  |  |  |  |  |
